Source: ChEMBL document CHEMBL4033712, “Synthesis and biological evaluation of new C-12(α/β)-(N-) sulfamoyl-phenylamino-14-deoxy-andrographolide derivatives as potent anti-cancer agents” (Bioorg Med Chem Lett, 2017)

How the values were obtained:
Type in all cases: functional
SNB-75 = assay: Growth inhibition of human SNB75 cells incubated for 48 hrs by sulforhodamine B assay; conditions: SNB-75, 48 h; for CC50: read-out: LC50 (the source's name)
Summary of the method: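 NCI 60 human tumour cell line panel, five-dose study at 0.01, 0.1, 1, 10 and 100 µM, 48 h incubation. Sulforhodamine B protein-binding dye end point. GI50 (50% decrease in net cell growth), TGI (total growth inhibition) and LC50 (net 50% loss of initial cells) read from log concentration versus % growth inhibition curves.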

LOX IMVI [1] = assay: Growth inhibition of human LOXIMVI cells incubated for 48 hrs by sulforhodamine B assay; conditions: for CC50: read-out: LC50 (the source's name)
Summary of the method: (§1)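 NCI-60 five-dose screen at 0.01, 0.1, 1, 10 and 100 µM, 48 h incubation, sulforhodamine B end point. GI50 (50% decrease in net growth), TGI (total growth inhibition) and LC50 (net 50% loss of initial cells) taken from log concentration versus % growth inhibition curves.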

OVCAR-8 = assay: Growth inhibition of human OVCAR8 cells incubated for 48 hrs by sulforhodamine B assay; conditions: OVCAR-8, 48 h; for CC50: read-out: LC50 (the source's name); summary of the method: as §1
K562 = assay: Anticancer activity against human K562 cells assessed as cell growth at 10 uM after 48 hrs by sulforhodamine B assay relative to control; conditions: K562, 48 h, read-out: Activity
Summary of the method: (§2)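 Single-dose NCI-60 panel screen: compound added at 10 µM and the culture incubated 48 h. The end point was read by protein staining with sulforhodamine B. The value is percent growth of treated cells relative to untreated control cells, reported as a mean graph across the panel.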

RPMI-8226 = assay: Anticancer activity against human RPMI8226 cells assessed as cell growth at 10 uM after 48 hrs by sulforhodamine B assay relative to control; conditions: RPMI-8226, 48 h, read-out: Activity; summary of the method: as §2
HOP-62 = assay: Anticancer activity against human HOP62 cells assessed as cell growth at 10 uM after 48 hrs by sulforhodamine B assay relative to control; conditions: HOP-62, 48 h, read-out: Activity; summary of the method: as §2
NCI-H226 = assay: Anticancer activity against human NCI-H226 cells assessed as cell growth at 10 uM after 48 hrs by sulforhodamine B assay relative to control; conditions: NCI-H226, 48 h, read-out: Activity; summary of the method: as §2
NCI-H23 = assay: Anticancer activity against human NCI-H23 cells assessed as cell growth at 10 uM after 48 hrs by sulforhodamine B assay relative to control; conditions: NCI-H23, 48 h, read-out: Activity; summary of the method: as §2
NCI-H322M = assay: Anticancer activity against human NCI-H322M cells assessed as cell growth at 10 uM after 48 hrs by sulforhodamine B assay relative to control; conditions: read-out: Activity; summary of the method: as §2
NCI-H460 = assay: Anticancer activity against human NCI-H460 cells assessed as cell growth at 10 uM after 48 hrs by sulforhodamine B assay relative to control; conditions: NCI-H460, 48 h, read-out: Activity; summary of the method: as §2
COLO 205 = assay: Anticancer activity against human COLO205 cells assessed as cell growth at 10 uM after 48 hrs by sulforhodamine B assay relative to control; conditions: COLO 205, 48 h, read-out: Activity; summary of the method: as §2
HCC 2998 = assay: Anticancer activity against human HCC2998 cells assessed as cell growth at 10 uM after 48 hrs by sulforhodamine B assay relative to control; conditions: HCC 2998, 48 h, read-out: Activity; summary of the method: as §2
HCT-15 = assay: Anticancer activity against human HCT15 cells assessed as cell growth at 10 uM after 48 hrs by sulforhodamine B assay relative to control; conditions: HCT-15, 48 h, read-out: Activity; summary of the method: as §2
KM12 = assay: Anticancer activity against human KM12 cells assessed as cell growth at 10 uM after 48 hrs by sulforhodamine B assay relative to control; conditions: KM12, 48 h, read-out: Activity; summary of the method: as §2
SW-620 = assay: Anticancer activity against human SW620 cells assessed as cell growth at 10 uM after 48 hrs by sulforhodamine B assay relative to control; conditions: SW-620, 48 h, read-out: Activity
Summary of the method: (§3)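 NCI-60 single-dose screen: compound added at 10 µM, cultures incubated 48 h. End point by sulforhodamine B protein-binding dye. Value reported as percent growth of treated cells relative to untreated control cells.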

SF-295 = assay: Anticancer activity against human SF295 cells assessed as cell growth at 10 uM after 48 hrs by sulforhodamine B assay relative to control; conditions: SF-295, 48 h, read-out: Activity; summary of the method: as §2
LOX IMVI [2] = assay: Anticancer activity against human LOXIMVI cells assessed as cell growth at 10 uM after 48 hrs by sulforhodamine B assay relative to control; conditions: read-out: Activity; summary of the method: as §2
MDA-MB-435 = assay: Anticancer activity against human MDA-MB-435 cells assessed as cell growth at 10 uM after 48 hrs by sulforhodamine B assay relative to control; conditions: MDA-MB-435, 48 h, read-out: Activity; summary of the method: as §2
SK-MEL-28 = assay: Anticancer activity against human SK-MEL-28 cells assessed as cell growth at 10 uM after 48 hrs by sulforhodamine B assay relative to control; conditions: SK-MEL-28, 48 h, read-out: Activity; summary of the method: as §2
UACC-257 = assay: Anticancer activity against human UACC257 cells assessed as cell growth at 10 uM after 48 hrs by sulforhodamine B assay relative to control; conditions: UACC-257, 48 h, read-out: Activity; summary of the method: as §3
OVCAR-4 = assay: Anticancer activity against human OVCAR4 cells assessed as cell growth at 10 uM after 48 hrs by sulforhodamine B assay relative to control; conditions: OVCAR-4, 48 h, read-out: Activity; summary of the method: as §2
NCI/ADR-RES = assay: Anticancer activity against human NCI/ADR-RES cells assessed as cell growth at 10 uM after 48 hrs by sulforhodamine B assay relative to control; conditions: read-out: Activity; summary of the method: as §2
SK-OV-3 = assay: Anticancer activity against human SKOV3 cells assessed as cell growth at 10 uM after 48 hrs by sulforhodamine B assay relative to control; conditions: SK-OV-3, 48 h, read-out: Activity; summary of the method: as §2
786-0 = assay: Anticancer activity against human 786-0 cells assessed as cell growth at 10 uM after 48 hrs by sulforhodamine B assay relative to control; conditions: 786-0, 48 h, read-out: Activity; summary of the method: as §2
CAKI-1 = assay: Anticancer activity against human Caki1 cells assessed as cell growth at 10 uM after 48 hrs by sulforhodamine B assay relative to control; conditions: CAKI-1, 48 h, read-out: Activity; summary of the method: as §2
SN12C = assay: Anticancer activity against human SN12C cells assessed as cell growth at 10 uM after 48 hrs by sulforhodamine B assay relative to control; conditions: read-out: Activity; summary of the method: as §2
MCF7 = assay: Anticancer activity against human MCF7 cells assessed as cell growth at 10 uM after 48 hrs by sulforhodamine B assay relative to control; conditions: MCF7, 48 h, read-out: Activity; summary of the method: as §2
T47D = assay: Anticancer activity against human T47D cells assessed as cell growth at 10 uM after 48 hrs by sulforhodamine B assay relative to control; conditions: read-out: Activity; summary of the method: as §3
MDA-MB-468 = assay: Anticancer activity against human MDA-MB-468 cells assessed as cell growth at 10 uM after 48 hrs by sulforhodamine B assay relative to control; conditions: MDA-MB-468, 48 h, read-out: Activity; summary of the method: as §2

| SMILES | growth at 10 µM (K562) [%] | growth at 10 µM (RPMI-8226) [%] | growth at 10 µM (HOP-62) [%] | growth at 10 µM (NCI-H226) [%] | growth at 10 µM (NCI-H23) [%] | growth at 10 µM (NCI-H322M) [%] | growth at 10 µM (NCI-H460) [%] | growth at 10 µM (COLO 205) [%] | growth at 10 µM (HCC 2998) [%] | growth at 10 µM (HCT-15) [%] | growth at 10 µM (KM12) [%] | growth at 10 µM (SW-620) [%] | growth at 10 µM (SF-295) [%] | growth at 10 µM (LOX IMVI [2]) [%] | growth at 10 µM (MDA-MB-435) [%] | growth at 10 µM (SK-MEL-28) [%] | growth at 10 µM (UACC-257) [%] | growth at 10 µM (OVCAR-4) [%] | growth at 10 µM (NCI/ADR-RES) [%] | growth at 10 µM (SK-OV-3) [%] | also measured |
| --- | --- | --- | --- | --- | --- | --- | --- | --- | --- | --- | --- | --- | --- | --- | --- | --- | --- | --- | --- | --- | --- |
| C=C1CC[C@@H]2[C@](C)(COC(C)=O)[C@H](OC(C)=O)CC[C@@]2(C)[C@H]1CC(Nc1ccc(S(=O)(=O)Nc2nccs2)cc1)C1=CCOC1=O (stereo partly specified) | 3.4 | -13.3 | 120 | -14 | 38.1 | 59.9 | 29.5 | -24.6 | 54.2 | -39.2 | -0.89 | -72.7 | 73 | -88.3 | -8.31 | -16.3 | 22.4 | 38 | 9.2 | 79.9 | GI50 (SNB-75): 2.83 µM; TGI (SNB-75): 15.6 µM; CC50 (SNB-75): 39.5 µM; GI50 (LOX IMVI [1]): 1.59 µM; TGI (LOX IMVI [1]): 3.31 µM; CC50 (LOX IMVI [1]): 6.92 µM; GI50 (OVCAR-8): 3.14 µM; TGI (OVCAR-8): 10.8 µM; CC50 (OVCAR-8): 47.7 µM; growth at 10 µM (786-0): 6.27%; growth at 10 µM (CAKI-1): 55.9%; growth at 10 µM (SN12C): 15.6%; growth at 10 µM (MCF7): -21.3%; growth at 10 µM (T47D): 34.6%; growth at 10 µM (MDA-MB-468): -59.9% |
| C=C1CC[C@@H]2[C@](C)(COC(C)=O)[C@H](OC(C)=O)CC[C@@]2(C)[C@H]1CC(Nc1ccc(S(=O)(=O)Nc2nc(C)cc(C)n2)cc1)C1=CCOC1=O (stereo partly specified) | 19.1 | 2.24 | 103 | 86.7 | 84.3 | 97.2 | 90.3 | 77 | 100 | 49.2 | 64.7 | 40 | 97 | -60.6 | 67 | 83.5 | 67.9 | 65 | 66.7 | 112 | growth at 10 µM (786-0): 103%; growth at 10 µM (CAKI-1): 74%; growth at 10 µM (SN12C): 38.2%; growth at 10 µM (MCF7): 40.3%; growth at 10 µM (T47D): 68.8%; growth at 10 µM (MDA-MB-468): 41% |
| C=C1CC[C@@H]2[C@](C)(COC(C)=O)[C@H](OC(C)=O)CC[C@@]2(C)[C@H]1CC(Nc1ccc(S(=O)(=O)Nc2cc(C)on2)cc1)C1=CCOC1=O (stereo partly specified) | 9.67 | -15.2 | 60.2 | 79.5 | 71 | 80.4 | 79.5 | 29 | 68.3 | 0.18 | 30.5 | 14.7 | 100 | -72.7 | 35 | 38.1 | 69 | 68.2 | 31.6 | 109 | GI50 (SNB-75): 2.03 µM; TGI (SNB-75): 11.5 µM; CC50 (SNB-75): 33.9 µM; GI50 (LOX IMVI [1]): 1.18 µM; TGI (LOX IMVI [1]): 2.54 µM; CC50 (LOX IMVI [1]): 5.46 µM; GI50 (OVCAR-8): 1.88 µM; TGI (OVCAR-8): 4.3 µM; CC50 (OVCAR-8): 9.83 µM; growth at 10 µM (786-0): 89.8%; growth at 10 µM (CAKI-1): 44%; growth at 10 µM (SN12C): 31.8%; growth at 10 µM (MCF7): 12.2%; growth at 10 µM (T47D): 63.6%; growth at 10 µM (MDA-MB-468): 3.23% |
